# High-throughput results: PubChem, several laboratories
# Sampled rows, rich in hits. Any-hit rate of the full collection: about 2.3%.
# NPY Y1 blocker = NPY-Y1 receptor antagonists, primary screen, cell-based; Neuropeptide Y receptor type 1 (Homo sapiens), P25929; HEK293-CNG Y1 cells, membrane potential fluorescence; NPY at EC95, then isoproterenol; inhibition, % at 3.6 µM; hit rate 1% among 200,000; AID 1040, 2008;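 active = inhibition above the campaign mean inhibition of all tested compounds plus 3 SD, cut at about 20% in these data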;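 note: 0% = DMSO wells given NPY plus isoproterenol and 100% = isoproterenol alone without NPY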
# Target sequence (P25929 whole entry, looked up): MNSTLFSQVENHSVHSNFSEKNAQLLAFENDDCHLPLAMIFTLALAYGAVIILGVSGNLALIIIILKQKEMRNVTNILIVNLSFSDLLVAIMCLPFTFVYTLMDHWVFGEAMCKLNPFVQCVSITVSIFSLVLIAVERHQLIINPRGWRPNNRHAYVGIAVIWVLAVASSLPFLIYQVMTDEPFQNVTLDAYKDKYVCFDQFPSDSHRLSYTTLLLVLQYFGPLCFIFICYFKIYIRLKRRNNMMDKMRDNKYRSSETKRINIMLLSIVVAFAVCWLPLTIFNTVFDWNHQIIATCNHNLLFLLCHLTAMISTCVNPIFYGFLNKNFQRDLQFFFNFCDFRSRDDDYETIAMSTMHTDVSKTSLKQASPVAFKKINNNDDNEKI
#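 Benchmarks – high control isoproterenol alone, low control NPY with isoproterenol · Material – HEK293 Y1/CNG channel cell line · Times – dye 3 h, compound 60 min room temperature, stimulation 45 min · Probe or stimulus – NPY (25 nM), isoproterenol (1 µM), Ro 20-1724 (25 µM) · Evaluation – % inhibition of NPY effect · Signal – fluorescence, membrane potential probe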
# NPY-Y2 antag = NPY-Y2 receptor antagonists, primary screen, cell-based | NPY-Y2 expressing cells, antagonist mode | inhibition, % at 2.7 µM | hit rate 0.99% among 140,000 | AID 793, 2007; in the data active = inhibition above about 17%;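 note: 0% = vehicle with agonist challenge and 100% = reference antagonist with challenge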
# NPY1 pot ag = NPY-Y1 receptor potentiators or agonists, primary screen, cell-based; NPY-Y1 expressing cells, potentiator/agonist activation; Neuropeptide Y receptor type 1 (Homo sapiens), P25929; AID 1304, 2008; hit rate 0.37% among 220,000; activation, % at 3.6 µM; in the data active = activation above about 33%, passing the limit was not always enough;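 note: cells stimulated with NPY at EC10 then isoproterenol at EC100; 0% = low agonist plus stimulus and 100% = saturating agonist plus stimulus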
# NPY2 pot ag = NPY-Y2 potentiators or agonists, primary screen, cell-based. hit rate 0.45% among 220,000. activation, % at 3.6 µM. Neuropeptide Y receptor type 2 (Homo sapiens), P49146. cells expressing NPY-Y2, potentiator/agonist read-out; in the data active = activation above about 27%;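 note: cells stimulated with NPY near EC25 plus isoproterenol at EC100; 0% = vehicle plus submaximal agonist and 100% = vehicle plus saturating agonist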
# TbHK1 inh = Trypanosoma brucei hexokinase 1 inhibitors, primary screen, biochemical, G6PDH-coupled NADH absorbance, MLSCN library; recombinant TbHK1, G6PDH-coupled NADH A340; hit rate 0.11% among 220,000; AID 1430, 2008; inhibition, % at 10 µM;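 active = inhibition of 50% or more in the single-dose primary screen; inactive = inhibition below 50%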
# Calpain2 inh = inhibitors of pig calpain II, primary screen, biochemical, fluorogenic peptide substrate, 1536-well; purified calpain II, 30 min; inhibition, % at 16 µM; hit rate 0.37% among 220,000; AID 1236, 2008;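 active = inhibition above about 50%, limit read from the data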
# G6PDH counter = Leuconostoc G6PDH inhibition, confirmation, counter-screen for TbHK1 inhibitor project, biochemical, DPI cherry-picked compounds, single concentration | purified G6PDH, NADH absorbance, 1 h | inhibition, % at 10 µM | shares compounds with TbHK1 inh | hit rate 7% among 210 | AID 2516, 2010;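 active = at least 50% inhibition in the glucose-6-phosphate dehydrogenase coupled counterscreen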
# TbHK1 rescreen = TbHK1 inhibitor retest, confirmation, biochemical, DPI cherry-picked primary actives; shares compounds with TbHK1 inh; recombinant TbHK1, G6PDH-coupled NADH A340 absorbance; inhibition, % at 10 µM; hit rate 10% among 210; AID 2560, 2010;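 active = inhibition of at least 50% in both of the two screening runs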;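 note: 0% and 100% set by the maximum and minimum signal control wells on each plate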
# * marks the source's active call; other numbers are inactive results; i = inactive; . = no result shown.
SMILES,NPY Y1 blocker,NPY-Y2 antag,NPY1 pot ag,NPY2 pot ag,TbHK1 inh,Calpain2 inh,G6PDH counter,TbHK1 rescreen
Cc1cccc(C(=O)NC(=S)NNC(=O)Cc2ccccc2)c1,3,1,2,4,67*,12,-14,-3
CSc1ccc(CN(C)CC(=O)Nc2cccc(Br)c2)cc1,10,3,-16,0,-2,23,.,.
Cc1nc(S(=O)(=O)N2CCOCC2)c(C#N)c(C)c1Cl,2,3,0,-9,55*,9,-8,-5
O=C(NC(NC(=O)c1ccccc1)C(=O)c1ccccc1)c1ccccc1,-1,2,-8,3,3,1,.,.
CSc1nnc(-c2ccccc2)o1,-1,2,5,-12,55*,-15,-4,2
CCOC(=O)CNC(=O)CSc1nnc(-c2ccco2)n1N,4,-1,6,-9,51*,-2,1,8
Cc1cc(C2(c3ccc(O)c(C)c3)C(=O)Nc3ccccc32)ccc1O,-2,-1,6,24,-3,-40,.,.
COC(=O)c1cn(-c2ccccc2)nc1-c1ccc(OC)cc1,7,.,-27,-4,-13,-14,.,.
Fc1cccc(NC(=S)NCc2ccccn2)c1,1,3,-2,2,52*,20,4,1
COc1ccc(Br)cc1C1NC(=O)NC(C)=C1C(=O)N(C)C (configuration not stated),2,5,-1,2,-2,17,.,.
O=C(O)COc1ccccc1C(Nc1ccccn1)c1cc(Cl)c2cccnc2c1O (configuration not stated),-1,3,3,-4,76*,-32,-42,28
CC(=O)NC(CCCN1C(=O)c2ccccc2C1=O)c1nnn(C)n1 (configuration not stated),0,2,12,13,-2,6,.,.
Cc1nn(CC(=O)Nc2ccc(S(=O)(=O)N(C)C)cc2)c(C)c1[N+](=O)[O-],6,0,-9,-8,6,0,.,.
NC(Cc1cccc2nsnc12)C(=O)O (configuration not stated),2,2,-12,10,58*,-32,-18,-7
Cc1ccccc1C(=O)/C(C#N)=N/Nc1c(C)n(C)n(-c2ccccc2)c1=O,11,3,26,14,53*,11,-81,-62
COC(=O)c1cc(NS(=O)(=O)c2ccc(NC(C)=O)cc2)ccc1Cl,.,.,25,3,-7,43,.,.
Cc1ccc(-n2ncc3c(=O)[nH]c(SCC(=O)N4CCOCC4)nc32)cc1,3,-1,-9,16,13,-43,.,.
CC12CN(C(=O)c3ccccc3Br)CC(C)(CN(C(=O)c3ccccc3Br)C1)C2=O,.,.,-9,-13,9,-5,.,.
CN(CCO)C(=O)CCC(=O)Nc1ccc(S(N)(=O)=O)cc1,2,2,23,8,60*,6,-1,6
O=C(Cn1sc2ccccc2c1=O)NC12CC3CC(CC(C3)C1)C2,0,-2,-3,4,66*,-5,-14,85*
CCC(=O)Nc1cccc(-c2nc3ccccc3o2)c1,9,2,20,4,-3,-23,.,.
O=C(O)CCC(=O)Nc1ccccc1N1CCOCC1,-5,-1,1,2,-3,-31,.,.
CC(=O)COc1ccc2c(-c3cccc([N+](=O)[O-])c3)cc(=O)oc2c1,4,.,-8,-14,-8,-17,.,.
O=C(O)C(Cc1ccccc1)N1C(=O)/C(=C/C=C/c2ccco2)SC1=S (configuration not stated),.,.,9,2,51*,35,-71,40
CCC(=O)N1CCc2cc(S(=O)(=O)CCC(=O)NCCC3=CCCCC3)ccc21,-5,3,-11,-5,68*,-2,-10,3
SMILES,NPY Y1 blocker,NPY-Y2 antag,NPY1 pot ag,NPY2 pot ag,TbHK1 inh,Calpain2 inh,G6PDH counter,TbHK1 rescreen
Cc1cc(C)c2c(=O)n(CC(=O)Nc3ccc(Br)c(C)c3)sc2n1,.,.,4,-3,51*,0,-6,42
O=C(CSc1n[nH]c(-c2ccccc2O)n1)N1CCCc2ccccc21,1,5,-10,-3,64*,-3,-4,-1
N#CCCCCN1CCCC1,.,.,11,3,-4,-14,.,.
CCOc1cccc(-c2nc(C(N)=O)c3[nH]c(=O)n(-c4cccc(Cl)c4)c3n2)c1O,0,-1,10,-2,-2,-67,.,.
O=C(Nc1cccc(Cl)c1)Nc1cccc(Cl)c1,-3,1,9,20,2,-12,.,.
O=C(Cn1c2ccccc2c(=O)c2ccccc21)Nc1cccc(F)c1,-1,4,-18,5,2,-42,.,.
CCS(=O)(=O)c1ccc(O)c(NC(=O)Nc2ccccc2)c1,5,-1,-2,-6,50*,10,-3,2
CCN(CC)CCCN=Cc1c(O)n(Cc2ccccc2)c(=O)c2ccccc12,3,4,0,-12,-14,-9,.,.
Cc1cccc(C)c1OCC(O)CN (configuration not stated),-3,3,-2,-4,-9,0,.,.
NC(=S)c1cc2ccc(O)cc2oc1=O,3,2,-13,-4,85*,-202,109*,80*
CC(=O)Nc1ccc(O)c(-c2nc3ccccc3s2)c1,1,.,1,-14,-4,i,.,.
OCC1N=C(c2ccccn2)OC1c1ccccc1 (configuration not stated),1,3,19,-5,56*,-9,0,0
Cc1cc2nc3ccc(=[N+](C)C)cc-3sc2cc1N,.,.,16,-7,66*,21,126*,77*
CCn1c(C)nc2cc(C(=O)N3N=C(CCOC)CC3(O)C(F)(F)F)ccc21 (configuration not stated),.,.,-9,0,-1,3,.,.
CCCCc1ccc(/C=C2/C(=O)ON=C2c2ccccc2)s1,3,4,-26,10,55*,-74,-37,55*
